pIC50: −log10 of the molar value.
What was measured:
cells [1] = format: cell-based, Ebolavirus, HEK293T; settings: Orthoebolavirus, Mayinga, HEK-293T
[2] = Cytotoxicity against human HEK293T cells incubated for 48 hrs by MTT assay; format: cell-based, HEK-293T; settings: HEK293T cells
Procedure, shortened: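 HEK293T cells at 10⁵ cells/ml were added to two-fold compound dilutions in 10% DMEM and incubated 48 h at 37 °C, 5% CO2. MTT (5 mg/ml stock in PBS, 1/10 volume) was added for 2 h, and formazan was dissolved in DMSO before reading optical density. Each concentration was run in triplicate. CC50 was the concentration giving 50% cell death, or halving OD versus control.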

in vitro = settings: human, HEK293T cells
cells [3] = format: cell-based, HEK293T; settings: Vesicular stomatitis virus, HEK-293T
Influenza A virus = test: Antiviral activity against Influenza A virus (H1N1); format: functional, organism-based
Zaire ebolavirus = test: Antiviral activity against Zaire ebolavirus infected in African green monkey Vero cells assessed as inhibition of viral infection by measuring […] incubated for 10 days by neutral red dye based colorimetric analysis; format: functional, organism-based; settings: vero
[4] = Cytotoxicity against African green monkey Vero cells assessed as reduction in cell survival incubated for 10 days by neutral red dye based colorimetric analysis; settings: chlorocebus sabaeus, Vero cells; time 10 day
Procedure, shortened: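 Confluent Vero monolayers received six concentrations from 3-fold serial dilutions in DMEM of DMSO-dissolved compound, plus medium without virus. After 10 days at 37 °C, 5% CO2, cells were stained with neutral red and read at 490 nm. CC50 came from a 4-parameter fit, with at least 3 analyses per compound.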

Marburgvirus = test: Antiviral activity against MARV Popp infected in African green monkey Vero cells assessed as inhibition of viral infection by measuring reduction in virus-induced cytotoxicity incubated for 10 days by neutral red dye based colorimetric analysis; format: functional, organism-based; settings: Orthomarburgvirus, Popp, Vero, 240 h; read-out: IC50

Row | Compound | pIC50 (cells [1]) | CC50 at 48 h [2] | selectivity ratio (in vitro) | pIC50 (cells [3]) | pIC50 (Influenza A virus) | IC50 (Zaire ebolavirus) | CC50 at 240 h [4] | pIC50 (Marburgvirus)
1 | CN(C)CCCC(=O)O[C@@H]1C[C@@H]2CC[C@@]1(C)C2(C)C | 5.82 | 101 µM | 67 |  |  |  |  | 
2 | CC1CCN(CCC(=O)N[C@@H]2C[C@H]3CC[C@]2(C)C3(C)C)CC1 | 5.59 | 93.6 µM | 36 | 4.03 |  |  |  | 
3 | CC1CCN(CC(=O)N[C@@H]2C[C@H]3CC[C@]2(C)C3(C)C)CC1 | 4.57 | 78 µM |  | 4.11 |  |  |  | 
4 | CC1(C)[C@@H]2CC[C@@]1(C)[C@H](OC(=O)CN1CCCCC1)C2 | 5.54 | 80.5 µM | 28 |  |  |  |  | 
5 | CC1CCN(CC(=O)O[C@@H]2C[C@@H]3CC[C@@]2(C)C3(C)C)CC1 | 5.07 | 71.6 µM | 8 | 4.46 |  |  |  | 
6 | CCN1CCN(CCCC(=O)O[C@@H]2C[C@@H]3CC[C@@]2(C)C3(C)C)CC1 | 7.00 | 131 µM | 880 | 3.78 |  |  |  | 
7 | CN1CCN(CCCC(=O)N[C@@H]2C[C@H]3CC[C@]2(C)C3(C)C)CC1 | 5.60 | 475 µM | 191 | 3.32 |  |  |  | 
8 | CCN(CC)CC(=O)O[C@@H]1C[C@@H]2CC[C@@]1(C)C2(C)C | 5.25 | 344 µM | 61 | 3.25 |  |  |  | 
9 | CC1(C)[C@H]2CC[C@]1(C)[C@@H](OC(=O)CN1CCCCC1)C2 | 5.44 | 89.5 µM | 25 |  |  |  |  | 
10 | CC1CCN(CCCC(=O)N[C@@H]2C[C@H]3CC[C@]2(C)C3(C)C)CC1 | 5.47 | 142 µM | 41 | 3.85 |  |  |  | 
11 | CN1CCN(CCCC(=O)O[C@@H]2C[C@@H]3CC[C@@]2(C)C3(C)C)CC1 | 6.22 | 99.2 µM |  | 4.01 |  |  |  | 
12 | CC1CCN(CCCC(=O)O[C@@H]2C[C@@H]3CC[C@@]2(C)C3(C)C)CC1 | 5.03 | 171 µM |  | 3.56 |  |  |  | 
13 | CCN1CCN(CCC(=O)N[C@@H]2C[C@H]3CC[C@]2(C)C3(C)C)CC1 | 6.22 | 565 µM | 908 | 3.25 |  |  |  | 
14 | CC1(C)[C@@H]2CC[C@@]1(C)[C@H](NC(=O)CCN1CCOCC1)C2 | 4.66 | 312 µM |  | 3.51 |  |  |  | 
15 | CC1(C)[C@H]2CC[C@]1(C)[C@H](OC(=O)CN1CCN(Cc3ccccc3)CC1)C2 | 5.89 | 59.4 µM | 44 | 4.40 |  |  |  | 
16 | CN(C)CC(=O)O[C@@H]1C[C@@H]2CC[C@@]1(C)C2(C)C | 3.60 | 389 µM | 2 | 3.28 |  |  |  | 
17 | CC1(C)[C@H]2CC[C@]1(C)[C@H](OC(=O)CCCN1CCN(CCN)CC1)C2 | 6.22 | 71.1 µM | 125 | 4.30 |  |  |  | 
18 | CN1CCN(CCC(=O)N[C@@H]2C[C@H]3CC[C@]2(C)C3(C)C)CC1 | 5.59 | 486 µM | 187 | 3.31 |  |  |  | 
19 | CC1(C)[C@H]2CC[C@]1(C)[C@H](OC(=O)CCCN1CCN(CCO)CC1)C2 | 6.52 | 224 µM | 658 | 3.72 |  |  |  | 
20 | CN1CCN(CC(=O)O[C@@H]2C[C@@H]3CC[C@@]2(C)C3(C)C)CC1 | 5.17 | 312 µM | 46 | 3.31 |  |  |  | 
21 | CCN1CCN(CC(=O)N[C@@H]2C[C@H]3CC[C@]2(C)C3(C)C)CC1 | 5.07 | 660 µM | 78 | 3.18 |  |  |  | 
22 | CCN1CCN(CC(=O)O[C@@H]2C[C@@H]3CC[C@@]2(C)C3(C)C)CC1 | 5.80 | 130 µM | 80 | 3.58 |  |  |  | 
23 | CC1(C)[C@H]2CC[C@]1(C)[C@H](OC(=O)CN1CCCCCC1)C2 | 6.00 | 71.6 µM | 70 |  |  |  |  | 
24 | CN[C@H]1CC[C@@H](c2ccc(Cl)c(Cl)c2)c2ccccc21 [SERTRALINE] |  | 408 µM |  |  |  |  |  | 
25 | CCN1CCN(CCCC(=O)N[C@@H]2C[C@H]3CC[C@]2(C)C3(C)C)CC1 | 5.68 | 268 µM | 129 | 3.57 |  |  |  | 
26 | CC1(C)[C@H]2CC[C@]1(C)[C@H](OC(=O)CN1CCN(CCN)CC1)C2 | 5.66 | 247 µM | 114 | 4.62 |  |  |  | 

Row | Compound | pIC50 (cells [1]) | CC50 at 48 h [2] | selectivity ratio (in vitro) | pIC50 (cells [3]) | pIC50 (Influenza A virus) | IC50 (Zaire ebolavirus) | CC50 at 240 h [4] | pIC50 (Marburgvirus)
27 | CC1(C)[C@H]2CC[C@]1(C)[C@H](OC(=O)CCCN1CCN(Cc3ccccc3)CC1)C2 | 6.52 | 30.1 µM | 100 | 4.59 |  |  |  | 
28 | CC1(C)[C@@H]2CC[C@@]1(C)[C@H](NC(=O)CN1CCOCC1)C2 | 5.24 | 838 µM | 147 | 3.08 |  |  |  | 
29 | CCN(CC)CCC(=O)O[C@@H]1C[C@@H]2CC[C@@]1(C)C2(C)C | 4.91 | 327 µM | 26 | 3.39 |  |  |  | 
30 | CC1(C)[C@H]2CC[C@]1(C)[C@H](OC(=O)CCCN1CCOCC1)C2 | 5.19 | 210 µM | 33 | 3.54 |  |  |  | 
31 | CCN(CC)CCCC(=O)O[C@@H]1C[C@@H]2CC[C@@]1(C)C2(C)C | 6.52 | 166 µM | 490 | 3.71 |  |  |  | 
32 | CC1(C)[C@H]2CC[C@]1(C)[C@H](OC(=O)CCCN1CCCCC1)C2 | 6.52 | 74.8 µM | 230 | 4.30 |  |  |  | 
33 | CCOC(=O)N1CCN(CCCC(=O)O[C@@H]2C[C@@H]3CC[C@@]2(C)C3(C)C)CC1 | 5.59 | 60.4 µM | 23 | 4.31 |  |  |  | 
34 | CCOC(=O)N1CCN(CC(=O)O[C@@H]2C[C@@H]3CC[C@@]2(C)C3(C)C)CC1 | 4.70 | 227 µM | 11 | 3.95 |  |  |  | 
35 | CC1(C)[C@H]2CC[C@]1(C)[C@H](OC(=O)CN1CCOCC1)C2 | 4.60 | 327 µM | 13 | 3.54 |  |  |  | 
36 | CC1CCN(CCCCC(=O)O[C@@H]2C[C@@H]3CC[C@@]2(C)C3(C)C)CC1 | 6.70 | 73 µM | 408 | 4.08 |  |  |  | 
37 | CC1CCN(CC(=O)O[C@H]2C[C@@H]3CC[C@@]2(C)C3(C)C)CC1 | 5.36 | 34.1 µM | 8 |  |  |  |  | 
38 | CC1(C)[C@H]2CC[C@]1(C)[C@H](OC(=O)CN1CCCCC1)C2 | 4.80 | 141 µM | 9 | 3.91 |  |  |  | 
39 | CCOC(=O)N1CCN(CCC(=O)O[C@@H]2C[C@@H]3CC[C@@]2(C)C3(C)C)CC1 | 4.55 | 110 µM | 4 |  |  |  |  | 
40 | CC1(C)[C@H]2CC[C@]1(C)[C@H](OC(=O)CN1CCN(CCO)CC1)C2 | 4.86 | 296 µM | 21 | 3.40 |  |  |  | 
41 | CC1(C)[C@@H]2CC[C@@]1(C)/C(=N/CCO)C2 |  |  |  |  | 5.29 |  |  | 
42 | CC1(C)[C@H]2CC[C@]1(C)[C@H](OC(=O)CCN1CCN(CCO)CC1)C2 | 5.74 | 272 µM | 153 | 3.59 |  |  |  | 
43 | CN(C)CCC(=O)O[C@@H]1C[C@@H]2CC[C@@]1(C)C2(C)C | 4.52 | 505 µM | 17 |  |  |  |  | 
44 | CC1(C)[C@H]2CC[C@]1(C)[C@H](OC(=O)CCN1CCN(Cc3ccccc3)CC1)C2 | 6.52 | 39 µM | 150 | 4.57 |  |  |  | 
45 | CC1(C)[C@H]2CC[C@]1(C)[C@H](OC(=O)CCCN1CCCCCC1)C2 | 6.70 | 62.2 µM | 250 |  |  |  |  | 
46 | CC1CCN(CC(=O)O[C@@H]2C[C@H]3CC[C@]2(C)C3(C)C)CC1 | 5.51 | 34.1 µM | 11 |  |  |  |  | 
47 | CC1(C)[C@@H]2CC[C@@]1(C)[C@H](NC(=O)CCCN1CCOCC1)C2 | 5.03 | 172 µM | 18 | 3.76 |  |  |  | 
48 | CC1(C)[C@H]2CC[C@]1(C)[C@H](OC(=O)CCN1CCCCCC1)C2 | 5.29 | 182 µM | 36 | 3.72 |  |  |  | 
49 | CC1(C)[C@H]2CC[C@]1(C)[C@H](OC(=O)CCCCN1CCCCC1)C2 | 6.22 | 101 µM | 162 | 3.98 |  |  |  | 
50 | CCN1CCN(CCC(=O)O[C@@H]2C[C@@H]3CC[C@@]2(C)C3(C)C)CC1 | 5.80 | 264 µM |  | 4.09 |  | Not Active | 19.2 µM | 4.75
51 | CN1CCN(CC(=O)N[C@@H]2C[C@H]3CC[C@]2(C)C3(C)C)CC1 | 4.88 | 853 µM | 64 | 3.07 |  |  |  | 
